Measurements reported in the M2OR odorant receptor database.

Molecular target: OR10J4 (Homo sapiens) (UniProt P0C629)
Details: stereoisomer not certain
Outline: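 Transient luciferase assays in mammalian cell lines were common, though methods varied by source. The values come from published papers and their supplementary material, with extra details from the original authors when needed. Responsive refers to a measured signal the original authors judged statistically different from baseline, and non-responsive (inactive) to the remainder.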

Sequence of OR10J4 (Homo sapiens) (P0C629 whole entry F198I): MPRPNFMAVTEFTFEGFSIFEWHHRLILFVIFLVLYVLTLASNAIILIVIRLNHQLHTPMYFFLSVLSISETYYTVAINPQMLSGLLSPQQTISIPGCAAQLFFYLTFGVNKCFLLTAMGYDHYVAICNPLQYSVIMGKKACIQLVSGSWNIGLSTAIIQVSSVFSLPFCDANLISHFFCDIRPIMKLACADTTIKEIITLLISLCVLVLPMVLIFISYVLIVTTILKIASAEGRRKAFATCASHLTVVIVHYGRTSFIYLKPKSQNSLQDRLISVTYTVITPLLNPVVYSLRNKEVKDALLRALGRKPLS

SMILES	odorant receptor agonist call;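 also: active if original authors judged signal statistically different from baseline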
CC1CCCCCCCCCCCCC(=O)C1 (configuration not stated)	inactive
CC(=O)c1c(C)c([N+](=O)[O-])c(C(C)(C)C)c([N+](=O)[O-])c1C	inactive
